Series [1] concerns Nucleic Acid. Kind of series: Inhibition of Fenton's reaction mediated DNA strand break in Escherichia coli pBR322 at 0.1 to 1 uM by gel electrophoresis. Format: nucleic-acid assay. The method, boiled down: (§1)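 pBR322 (0.2 μg) incubated 30 min at room temperature in 13 mM Hepes pH 7.2 with 1 mM H2O2 and 10 μM FeSO4 plus compound. Run on 1% agarose containing 0.1 μg/mL ethidium bromide at 90 V for 60 min. Bands quantified; % supercoiled = 1.4SC/(L+OC+1.4SC)×100.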

For series [2], the system named is HT-29. Kind of series: Cell cycle arrest in nocodazole pretreated human HT-29 cells assessed as accumulation at M phase at 5 uM after 24 hrs. Format: functional, cell-based. The method, boiled down: (§2)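 HT-29 cells stained with propidium iodide; cell-cycle distribution determined by flow cytometry.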
In series [3] the target is DNA topoisomerase 2-alpha (Homo sapiens, UniProt P11388). Kind of series: Inhibition of human topoisomerase 2alpha-mediated relaxation of pBR322 up to 125 uM.
Chain of DNA topoisomerase 2-alpha (P11388 whole entry): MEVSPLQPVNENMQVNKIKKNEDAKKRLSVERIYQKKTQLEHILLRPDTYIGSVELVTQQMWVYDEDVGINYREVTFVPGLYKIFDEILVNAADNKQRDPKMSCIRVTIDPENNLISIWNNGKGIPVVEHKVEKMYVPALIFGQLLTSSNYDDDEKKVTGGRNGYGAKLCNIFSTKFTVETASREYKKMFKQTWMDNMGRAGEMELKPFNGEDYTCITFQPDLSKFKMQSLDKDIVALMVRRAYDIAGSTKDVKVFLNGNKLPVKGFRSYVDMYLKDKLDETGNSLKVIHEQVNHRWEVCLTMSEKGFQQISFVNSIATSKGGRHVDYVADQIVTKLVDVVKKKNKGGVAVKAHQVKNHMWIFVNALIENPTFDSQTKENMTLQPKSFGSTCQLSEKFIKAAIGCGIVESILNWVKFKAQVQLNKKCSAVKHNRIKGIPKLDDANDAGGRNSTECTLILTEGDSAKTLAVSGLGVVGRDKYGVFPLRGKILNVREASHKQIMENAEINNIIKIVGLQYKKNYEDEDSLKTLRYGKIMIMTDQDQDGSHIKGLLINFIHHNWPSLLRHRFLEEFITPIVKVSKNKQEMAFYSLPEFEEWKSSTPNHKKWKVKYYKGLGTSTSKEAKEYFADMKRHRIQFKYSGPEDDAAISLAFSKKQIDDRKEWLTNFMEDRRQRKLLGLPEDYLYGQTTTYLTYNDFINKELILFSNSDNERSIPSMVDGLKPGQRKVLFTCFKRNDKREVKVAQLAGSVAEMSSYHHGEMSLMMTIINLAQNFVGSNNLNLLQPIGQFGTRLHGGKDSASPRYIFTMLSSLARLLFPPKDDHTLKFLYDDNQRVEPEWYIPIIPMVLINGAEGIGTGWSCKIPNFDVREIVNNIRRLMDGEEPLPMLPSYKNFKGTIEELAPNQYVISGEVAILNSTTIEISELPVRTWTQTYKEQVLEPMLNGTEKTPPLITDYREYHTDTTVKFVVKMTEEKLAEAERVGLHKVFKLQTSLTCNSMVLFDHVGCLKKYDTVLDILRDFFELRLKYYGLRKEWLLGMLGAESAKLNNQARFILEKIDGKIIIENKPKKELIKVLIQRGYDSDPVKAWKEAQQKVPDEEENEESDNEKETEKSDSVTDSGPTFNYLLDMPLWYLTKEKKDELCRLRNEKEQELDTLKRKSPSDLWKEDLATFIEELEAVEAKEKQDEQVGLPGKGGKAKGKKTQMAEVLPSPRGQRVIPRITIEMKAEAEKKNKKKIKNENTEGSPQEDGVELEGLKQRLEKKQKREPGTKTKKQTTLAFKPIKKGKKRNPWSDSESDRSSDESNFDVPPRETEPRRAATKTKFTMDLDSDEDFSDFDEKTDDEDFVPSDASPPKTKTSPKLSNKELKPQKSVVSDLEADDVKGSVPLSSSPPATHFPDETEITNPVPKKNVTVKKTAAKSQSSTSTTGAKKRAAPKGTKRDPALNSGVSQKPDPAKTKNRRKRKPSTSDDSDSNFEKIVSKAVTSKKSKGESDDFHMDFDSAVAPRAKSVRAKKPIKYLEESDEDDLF
The subject of series [4] is Nucleic Acid. Kind of series: Inhibition of Fenton's reaction mediated DNA strand break in Escherichia coli pBR322 at 1 to 100 uM by gel electrophoresis. Format: nucleic-acid assay. The method, boiled down:
as §1

Series [5] concerns HT-29. Put plainly: Cell cycle arrest in nocodazole pretreated human HT-29 cells assessed as accumulation at M phase at 10 uM after 24 hrs. The class given is functional, cell-based. The method, boiled down: as §2
Series [6] deals with Nucleic Acid. Kind of series: Inhibition of Fenton's reaction mediated DNA strand break in Escherichia coli pBR322 by gel electrophoresis. The class given is nucleic-acid assay. The method, boiled down: as §1
Series [7] concerns Mus musculus. Put plainly: Toxicity in Kunming mouse bearing mouse S180 cells assessed as change in body weight at 50 mg/kg/day, ip for 2 days (reference value: 18.1 g). The settings on record: in vivo, 48 h. The arrangement: route intraperitoneal. The class given is organism-based, CCRF S-180.
In series [8] the test system is CCRF S-180. Put plainly: Antitumor activity against mouse S180 cells transplanted in Kunming mouse assessed as inhibition of tumor growth at 50 mg/kg/day, iv for 2 days. The class given is functional. The settings on record: CCRF S-180, 48 h. The method, boiled down: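 Female Kunming mice, 7 weeks old, 18-22 g, were inoculated sc in the right armpit with S-180 sarcoma. Dosing started the next day: the drug iv, vehicle controls normal saline. After treatment, mice were killed, and solid tumors were excised and weighed. Inhibitory rate (%) = (mean control tumor weight − mean treated tumor weight)/mean control tumor weight × 100.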

Experimental findings from ChEMBL document CHEMBL1157101, “A series of alpha-heterocyclic carboxaldehyde thiosemicarbazones inhibit topoisomerase IIalpha catalytic activity” (J Med Chem, 2010) are described below.

Calls of active or inactive are those of the source. The calls are words filed in the database; no cut-off is given here.

With `CC(=O)N(O)CCCCCNC(=O)CCC(=O)N(O)CCCCCNC(=O)CCC(=O)N(O)CCCCCN`, the inhibition result in series [1] and in series [4] was “Active” in each case. Also, the outcome in series [2] and in series [5] was Active. For the same compound, the inhibition entry in series [3] is “inactive”. The inhibition entry in series [6] was “Dose-dependent effect”.
As a reminder, the inhibition in vivo is the share of the control response that was lost under treatment. In the case of `O=c1[nH]cc(F)c(=O)[nH]1` [FLUOROURACIL], the Activity in series [7] is recorded as 27.5 g. In series [8], the inhibition in vivo at 50 mg/kg/day worked out at 80.7%.
